Data taken from ChEMBL document CHEMBL1144716, “Synthesis of 1-/2-substituted-[1,2,3]triazolo[4,5-g]phthalazine-4,9-diones and evaluation of their cytotoxicity and topoisomerase II inhibition” (Bioorg Med Chem, 2008).

Assays:
A549 = experiment: Cytotoxicity against human A549 cells after 3 days by SRB assay; format: functional, cell-based; conditions: A549, 72 h
SK-OV-3 = experiment: Cytotoxicity against human SKOV3 cells after 3 days by SRB assay; format: functional, cell-based; conditions: SK-OV-3, 72 h
SK-MEL-2 = experiment: Cytotoxicity against human SK-MEL-2 cells after 3 days by SRB assay; format: functional, cell-based; conditions: SK-MEL-2, 72 h
XF498 = experiment: Cytotoxicity against human XF498 cells after 3 days by SRB assay; format: functional, cell-based; conditions: XF498, 72 h
HCT-15 = experiment: Cytotoxicity against human HCT15 cells after 3 days by SRB assay; format: functional, cell-based; conditions: HCT-15, 72 h
SNU-638 = experiment: Cytotoxicity against human SNU638 cells after 3 days by SRB assay; format: functional, cell-based; conditions: SNU-638, 72 h
HT-1080 = experiment: Cytotoxicity against human HT1080 cells after 3 days by SRB assay; format: functional, cell-based; conditions: HT-1080, 72 h
HL-60 = experiment: Cytotoxicity against human HL60 cells after 3 days by SRB assay; format: functional, cell-based; conditions: HL-60, 72 h
[1] = biological target: DNA topoisomerase 2-alpha (Homo sapiens, UniProt P11388); experiment: Inhibition of human recombinant topoisomerase 2 by decatenation assay
DNA topoisomerase 2-alpha, sequence (P11388 whole entry): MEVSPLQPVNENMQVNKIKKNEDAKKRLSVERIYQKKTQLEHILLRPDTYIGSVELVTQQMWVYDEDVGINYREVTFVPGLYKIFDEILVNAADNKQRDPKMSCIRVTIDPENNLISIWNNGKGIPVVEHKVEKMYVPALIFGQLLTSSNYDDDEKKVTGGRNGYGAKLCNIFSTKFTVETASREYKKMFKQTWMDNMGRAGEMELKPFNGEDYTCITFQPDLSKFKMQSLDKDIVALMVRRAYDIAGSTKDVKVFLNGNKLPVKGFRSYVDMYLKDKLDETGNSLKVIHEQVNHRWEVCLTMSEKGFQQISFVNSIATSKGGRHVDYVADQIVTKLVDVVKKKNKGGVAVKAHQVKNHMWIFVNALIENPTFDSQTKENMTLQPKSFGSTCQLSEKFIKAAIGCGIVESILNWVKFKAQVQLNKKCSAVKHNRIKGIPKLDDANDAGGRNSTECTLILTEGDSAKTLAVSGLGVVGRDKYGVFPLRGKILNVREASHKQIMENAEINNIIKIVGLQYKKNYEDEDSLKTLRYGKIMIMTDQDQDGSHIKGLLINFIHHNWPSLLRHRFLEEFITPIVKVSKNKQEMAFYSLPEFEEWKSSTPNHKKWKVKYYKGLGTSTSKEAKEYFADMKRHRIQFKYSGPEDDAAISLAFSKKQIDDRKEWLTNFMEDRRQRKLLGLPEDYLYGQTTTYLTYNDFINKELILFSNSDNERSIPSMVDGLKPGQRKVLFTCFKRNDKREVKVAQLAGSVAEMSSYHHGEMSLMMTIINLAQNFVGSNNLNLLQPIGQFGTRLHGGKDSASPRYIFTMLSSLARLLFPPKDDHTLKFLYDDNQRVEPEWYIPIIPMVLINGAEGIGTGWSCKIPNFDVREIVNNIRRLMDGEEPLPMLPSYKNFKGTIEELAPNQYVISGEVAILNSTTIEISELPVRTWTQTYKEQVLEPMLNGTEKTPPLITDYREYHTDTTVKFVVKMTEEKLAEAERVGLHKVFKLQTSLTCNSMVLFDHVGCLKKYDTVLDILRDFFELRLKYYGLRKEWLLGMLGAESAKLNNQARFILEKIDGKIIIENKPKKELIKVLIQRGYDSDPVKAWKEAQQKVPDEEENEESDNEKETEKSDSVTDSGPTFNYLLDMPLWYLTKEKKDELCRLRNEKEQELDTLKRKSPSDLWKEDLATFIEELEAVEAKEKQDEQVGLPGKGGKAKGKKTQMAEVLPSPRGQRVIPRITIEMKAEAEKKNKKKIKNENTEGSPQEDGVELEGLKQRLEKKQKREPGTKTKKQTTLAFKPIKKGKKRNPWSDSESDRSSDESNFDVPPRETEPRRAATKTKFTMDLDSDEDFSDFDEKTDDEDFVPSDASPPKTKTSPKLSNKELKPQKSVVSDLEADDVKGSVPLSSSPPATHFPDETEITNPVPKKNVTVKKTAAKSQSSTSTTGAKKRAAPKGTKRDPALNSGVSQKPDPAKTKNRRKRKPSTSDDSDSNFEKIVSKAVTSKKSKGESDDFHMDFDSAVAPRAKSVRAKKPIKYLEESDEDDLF
Procedure, shortened: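 One unit of human recombinant topo II (the amount that fully decatenates 200 ng kDNA) with 200 ng kinetoplast DNA in 50 mM Tris-HCl pH 8, 120 mM KCl, 10 mM MgCl2, 0.5 mM ATP, 0.5 mM DTT, 30 µg/mL BSA. Drug stocks in DMSO. 10 min at 37 °C, stopped with sarkosyl loading dye. Decatenation read on 1% agarose gel in TBE.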

IC50 [1] [nM] | SMILES | IC50 (A549) [nM] | IC50 (SK-OV-3) [nM] | IC50 (SK-MEL-2) [nM] | IC50 (XF498) [nM] | IC50 (HCT-15) [nM] | IC50 (SNU-638) [nM] | IC50 (HT-1080) [nM] | IC50 (HL-60) [nM]
49000 | CCCn1nnc2c1C(=O)c1cnncc1C2=O | 26 | 14 | 20 | 85 | 176 | 212 | 75 | 83
28600 | COc1ccc(Cn2nnc3c2C(=O)c2cnncc2C3=O)cc1 | 54 | 12 | 41 | 118 | 59 | 257 | 330 | 130
39000 | Cn1nnc2c1C(=O)c1cnncc1C2=O | 4 | 3 | 8 | 35 | 103 | 241 | 73 | 82
55600 | Cn1nc2c(n1)C(=O)c1cnncc1C2=O | 2 | 0.4 | 2 | 4 | 20 | 54 | 7.8 | 124
52800 | O=C1c2cnncc2C(=O)c2[nH]nnc21 | 9020 | 7640 | > 10000 | > 10000 | > 10000 | > 5000 | > 5000 | > 5000
64800 | CCCCn1nc2c(n1)C(=O)c1cnncc1C2=O | 18 | 17 | 15 | 19 | 18 | 50 | 30 | 151
33300 | CC(C)n1nnc2c1C(=O)c1cnncc1C2=O | 32 | 49 | 16 | 49 | 33 | 57 | 114 | 50
43200 | CCCCn1nnc2c1C(=O)c1cnncc1C2=O | 81 | 21 | 23 | 181 | 177 | 155 | 99 | 89
19400 | CC(C)Cn1nc2c(n1)C(=O)c1cnncc1C2=O | 19 | 43 | 15 | 19 | 29 | 14 | 85 | 38
44400 | CCCn1nc2c(n1)C(=O)c1cnncc1C2=O | 19 | 9 | 9 | 18 | 18 | 43 | 33 | 157
29800 | CC(C)Cn1nnc2c1C(=O)c1cnncc1C2=O | 110 | 190 | 66 | 140 | 110 | 69 | 77 | 75
54500 | CC(C)n1nc2c(n1)C(=O)c1cnncc1C2=O | 9 | 31 | 7 | 14 | 14 | 11 | 55 | 18
61500 | CCn1nc2c(n1)C(=O)c1cnncc1C2=O | 18 | 3 | 4 | 17 | 18 | 46 | 204 | 90
55600 | CCn1nnc2c1C(=O)c1cnncc1C2=O | 6 | 3 | 8 | 34 | 39 | 126 | 68 | 56
– | COc1cccc2c1C(=O)c1c(O)c3c(c(O)c1C2=O)C[C@@](O)(C(=O)CO)C[C@@H]3O[C@H]1C[C@H](N)[C@H](O)[C@H](C)O1 [DOXORUBICIN] | – | 41 | 19 | 44 | 251 | 52 | 22 | 44
– | COc1cc([C@@H]2c3cc4c(cc3[C@@H](O[C@@H]3O[C@@H]5CO[C@@H](C)O[C@H]5[C@H](O)[C@H]3O)[C@H]3COC(=O)[C@H]23)OCO4)cc(OC)c1O [ETOPOSIDE] | 1160 | 4280 | 5720 | 3480 | 2800 | 230 | 250 | 370
